Assay results taken from ChEMBL document CHEMBL5724801, “EUbOPEN Chemogenomics Library - Multiplex” (2024).
“And” between values parts separate entries of the source, which are not always exact repeats. Equal entries are not always repeated.

Each compound was assayed on HEK-293T (assay: Multiplex assay against HEK293T). Details: human, 12 h, 1 µM, compound concentration 1 uM.
Type: toxicity, cell-based
Method in brief: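 Four dyes were applied at seeding to live cells: Hoechst33342, BioTracker Green Microtubule Cytoskeleton Dye, MitoTracker Red and Annexin V Alexa Fluor 680. Imaging after compound addition used a CQ1 microscope at 37°C and 5% CO2. CellPathfinder machine-learning gating then sorted cells into Hoechst high-intensity objects or normal cells, normal cells into healthy, pyknosed or fragmented nuclei, and pyknosed cells into mitotic or apoptotic, with tubulin, mitochondrial-mass and membrane-permeability phenotypes given as per cents of healthy-nucleus cells.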

Row | SMILES | Population Apoptotic (%) | Population Fragmented Nuclei (%) | Population Healthy Nuclei (%) | Population Hoechst High Intensity Objects (%) | Population Membrane Permeable-Phenotype (%) | Population Mitochondria Different-Phenotype (%) | Population Mitotic Cells (%) | Population Normal (%) | Population Pyknosed Nuclei (%) | Total Cell Count
1 | CCOC(=O)c1c(/C(C#N)=C\N)c2ccc(Cl)c(Cl)c2n1C | 10.92% and 11.11% | 1.47% and 6.57% | 63.42% and 21.17% | 0.59% and 0% | 0.47% and 0% | 35.81% and 27.59% | 89.08% and 88.89% | 99.41% and 100% | 35.1% and 72.26% | 341 and 137
2 | Cc1c(C(=O)NCCCN(C)C)sc2ncnc(Nc3ccc(F)cc3OC(C)CF)c12 (centres undefined) | 8.15% and 7.44% | 1.52% and 6.08% |  | 0% | 0.79% and 5.56% | 38.58% and 38.89% | 91.85% and 92.56% | 100% | 34.18% and 81.76% | 395 and 148
3 | Cc1ccc(-c2c(C(=O)CF)n(CCCO)c3ncnc(N)c23)cc1 | 10.53% and 14.63% | 2.38% and 4.08% |  | 0% | 0% and 5.56% |  | 89.47% and 85.37% | 100% | 38.78% and 83.67% | 294 and 147
4 | Cc1c(-c2cc(-c3ccccc3Cl)no2)cnn1C1CCNCC1.Cl | 10.39% and 11.29% | 3.59% and 2.19% |  | 0.28% and 0% | 0% | 33.33% and 20% | 89.61% and 88.71% | 99.72% and 100% | 42.54% and 90.51% | 363 and 137

Same assay, conditions: human, 12 h, 1 µM, compound concentration 1 uM

Row | SMILES | Population Tubulin-Different-Phenotype (%)
5 | Cc1c(-c2cc(-c3ccccc3Cl)no2)cnn1C1CCNCC1.Cl | 9.74% and 20%

Same assay, conditions: human, 12 h, 10 µM, compound concentration 10 uM

Row | SMILES | Population Apoptotic (%) | Population Fragmented Nuclei (%) | Population Healthy Nuclei (%) | Population Hoechst High Intensity Objects (%) | Population Membrane Permeable-Phenotype (%) | Population Mitochondria Different-Phenotype (%) | Population Mitotic Cells (%) | Population Normal (%) | Population Pyknosed Nuclei (%) | Total Cell Count
6 | CCOC(=O)c1c(/C(C#N)=C\N)c2ccc(Cl)c(Cl)c2n1C | 10.34% and 8.77% | 2.88% and 1.83% | 59.94% and 28.66% | 0.64% and 0% | 0.53% and 0% | 26.74% and 19.15% | 89.66% and 91.23% | 99.36% and 100% | 37.18% and 69.51% | 314 and 164
7 | Cc1c(C(=O)NCCCN(C)C)sc2ncnc(Nc3ccc(F)cc3OC(C)CF)c12 (centres undefined) | 12.67% and 12.38% | 1.93% and 0.83% | 25.6% and 12.4% | 0% |  |  | 87.33% and 87.62% | 100% | 72.46% and 86.78% | 207 and 121
8 | Cc1ccc(-c2c(C(=O)CF)n(CCCO)c3ncnc(N)c23)cc1 | 9.68% and 15.93% | 5.7% and 4.44% |  | 0.33% and 0% | 1.91% and 0% | 38.22% and 25% | 90.32% and 84.07% | 99.67% and 100% | 41.61% and 83.7% | 299 and 135
9 | Cc1c(-c2cc(-c3ccccc3Cl)no2)cnn1C1CCNCC1.Cl | 15.64% and 14.06% | 1.78% and 2.96% |  | 0.44% and 0% | 2.38% and 0% | 42.86% and 33.33% | 84.36% and 85.94% | 99.56% and 100% | 79.56% and 94.81% | 226 and 135

Same assay, conditions: human, 12 h, 10 µM, compound concentration 10 uM

Row | SMILES | Population Tubulin-Different-Phenotype (%)
10 | Cc1c(C(=O)NCCCN(C)C)sc2ncnc(Nc3ccc(F)cc3OC(C)CF)c12 (centres undefined) | 81.13% and 53.33%
11 | Cc1ccc(-c2c(C(=O)CF)n(CCCO)c3ncnc(N)c23)cc1 | 17.83% and 37.5%
12 | Cc1c(-c2cc(-c3ccccc3Cl)no2)cnn1C1CCNCC1.Cl | 78.57% and 100%

Same assay, conditions: human, 24 h, 1 µM, compound concentration 1 uM

Row | SMILES | Population Apoptotic (%) | Population Fragmented Nuclei (%) | Population Healthy Nuclei (%) | Population Hoechst High Intensity Objects (%) | Population Membrane Permeable-Phenotype (%) | Population Mitochondria Different-Phenotype (%) | Population Mitotic Cells (%) | Population Normal (%) | Population Pyknosed Nuclei (%) | Population Tubulin-Different-Phenotype (%)
13 | CCOC(=O)c1c(/C(C#N)=C\N)c2ccc(Cl)c(Cl)c2n1C | 15.32% and 13.98% | 1.11% and 3.87% | 78.41% and 36.13% | 0.18% and 0% | 1.18% and 0% | 15.29% and 16.07% | 84.68% and 86.02% | 99.82% and 100% | 20.48% and 60% | 5.88% and 5.36%
14 | Cc1c(C(=O)NCCCN(C)C)sc2ncnc(Nc3ccc(F)cc3OC(C)CF)c12 (centres undefined) | 11.02% and 10.43% | 2.43% and 2.58% |  | 0% | 0.68% and 2.78% | 18.96% and 11.11% | 88.98% and 89.57% | 100% |  | 36.57% and 13.89%
15 | Cc1ccc(-c2c(C(=O)CF)n(CCCO)c3ncnc(N)c23)cc1 | 6.73% and 15.13% | 3.4% and 2.5% |  | 0% | 2.86% and 0% | 14.57% and 8.11% | 93.27% and 84.87% | 100% |  | 10.86% and 5.41%
16 | Cc1c(-c2cc(-c3ccccc3Cl)no2)cnn1C1CCNCC1.Cl | 16.36% and 12.04% | 2.54% and 2.07% | 62.58% and 23.45% | 0.21% and 0.68% | 1.35% and 0% | 20.61% and 26.47% | 83.64% and 87.96% | 99.79% and 99.32% | 34.88% and 74.48% | 23.31% and 17.65%

Same assay, conditions: human, 24 h, 1 µM, compound concentration 1 uM

Row | SMILES | Total Cell Count
17 | Cc1ccc(-c2c(C(=O)CF)n(CCCO)c3ncnc(N)c23)cc1 | 470 and 160

Same assay, conditions: human, 24 h, 10 µM, compound concentration 10 uM

Row | SMILES | Population Apoptotic (%) | Population Fragmented Nuclei (%) | Population Healthy Nuclei (%) | Population Hoechst High Intensity Objects (%) | Population Membrane Permeable-Phenotype (%) | Population Mitochondria Different-Phenotype (%) | Population Mitotic Cells (%) | Population Normal (%) | Population Pyknosed Nuclei (%) | Population Tubulin-Different-Phenotype (%)
18 | CCOC(=O)c1c(/C(C#N)=C\N)c2ccc(Cl)c(Cl)c2n1C | 10.47% and 16.46% | 1.69% and 1.2% | 80.17% and 51.2% | 0% | 1.05% and 1.18% | 14.21% and 7.06% | 89.53% and 83.54% | 100% | 18.14% and 47.59% | 7.11% and 4.71%
19 | Cc1c(C(=O)NCCCN(C)C)sc2ncnc(Nc3ccc(F)cc3OC(C)CF)c12 (centres undefined) | 33.73% and 30.77% | 1.65% and 0% | 29.75% and 17.27% | 0% | 1.39% and 0% | 69.44% and 26.32% | 66.27% and 69.23% | 100% | 68.6% and 82.73% | 80.56% and 73.68%
20 | Cc1ccc(-c2c(C(=O)CF)n(CCCO)c3ncnc(N)c23)cc1 | 19.61% and 24.07% | 2.25% and 2.94% | 74.77% and 33.53% | 0% | 0.9% and 0% |  | 80.39% and 75.93% | 100% | 22.97% and 63.53% | 24.4% and 8.77%
21 | Cc1c(-c2cc(-c3ccccc3Cl)no2)cnn1C1CCNCC1.Cl | 46.71% and 55.88% | 1.42% and 2.05% |  | 1.85% and 0.68% | 0% and 14.29% | 78.57% and 57.14% | 53.29% and 44.12% | 98.15% and 99.32% | 78.77% and 93.15% | 92.86% and 85.71%

Same assay, conditions: human, 24 h, 10 µM, compound concentration 10 uM

Row | SMILES | Total Cell Count
22 | CCOC(=O)c1c(/C(C#N)=C\N)c2ccc(Cl)c(Cl)c2n1C | 474 and 166
23 | Cc1c(C(=O)NCCCN(C)C)sc2ncnc(Nc3ccc(F)cc3OC(C)CF)c12 (centres undefined) | 242 and 110
24 | Cc1ccc(-c2c(C(=O)CF)n(CCCO)c3ncnc(N)c23)cc1 | 444 and 170
25 | Cc1c(-c2cc(-c3ccccc3Cl)no2)cnn1C1CCNCC1.Cl | 216 and 147

Same assay, conditions: human, 48 h, 1 µM, compound concentration 1 uM

Row | SMILES | Population Apoptotic (%) | Population Fragmented Nuclei (%) | Population Healthy Nuclei (%) | Population Hoechst High Intensity Objects (%) | Population Membrane Permeable-Phenotype (%) | Population Mitochondria Different-Phenotype (%) | Population Mitotic Cells (%) | Population Normal (%) | Population Pyknosed Nuclei (%)
26 | CCOC(=O)c1c(/C(C#N)=C\N)c2ccc(Cl)c(Cl)c2n1C | 7.43% and 15.94% | 4.65% and 2.55% | 86.28% and 72.26% | 0% | 4.76% and 3.03% | 8.8% and 13.13% | 92.57% and 84.06% | 100% | 9.06% and 25.18%
27 | Cc1c(C(=O)NCCCN(C)C)sc2ncnc(Nc3ccc(F)cc3OC(C)CF)c12 (centres undefined) | 9.92% and 23.86% | 3.85% and 2.43% | 86.64% and 54.85% | 0% | 6.37% and 1.77% | 17.27% and 49.56% | 90.08% and 76.14% | 100% | 
28 | Cc1ccc(-c2c(C(=O)CF)n(CCCO)c3ncnc(N)c23)cc1 |  | 1.92% and 2.58% | 88.16% and 57.22% | 0% | 5.14% and 2.7% | 13.34% and 21.62% | 97.67% and 83.33% | 100% | 
29 | Cc1c(-c2cc(-c3ccccc3Cl)no2)cnn1C1CCNCC1.Cl | 12.5% and 24.62% | 3.19% and 2.61% | 82.92% and 54.9% | 0% and 1.29% | 4.07% and 0% | 28.52% and 35.71% | 87.5% and 75.38% | 100% and 98.71% | 

Same assay, conditions: human, 48 h, 10 µM, compound concentration 10 uM

Row | SMILES | Population Apoptotic (%) | Population Fragmented Nuclei (%) | Population Healthy Nuclei (%) | Population Hoechst High Intensity Objects (%) | Population Membrane Permeable-Phenotype (%) | Population Mitochondria Different-Phenotype (%) | Population Mitotic Cells (%) | Population Normal (%) | Population Pyknosed Nuclei (%) | Population Tubulin-Different-Phenotype (%)
30 | CCOC(=O)c1c(/C(C#N)=C\N)c2ccc(Cl)c(Cl)c2n1C | 9.24% and 19.3% | 4.82% and 1.55% | 85.93% and 80.75% | 0% and 0.92% | 5.88% and 2.31% | 11.04% and 11.15% | 90.76% and 80.7% | 100% and 99.08% | 9.25% and 17.7% | 
31 | Cc1c(C(=O)NCCCN(C)C)sc2ncnc(Nc3ccc(F)cc3OC(C)CF)c12 (centres undefined) | 42.07% and 65.33% | 1.78% and 1.64% | 46.62% and 36.89% | 0.35% and 0.81% | 1.53% and 0% | 90.84% and 55.56% | 57.93% and 34.67% | 99.65% and 99.19% | 51.6% and 61.48% | 30.53% and 82.22%
32 | Cc1ccc(-c2c(C(=O)CF)n(CCCO)c3ncnc(N)c23)cc1 | 7.29% and 16.44% | 3.41% and 2.51% | 87.23% and 60.8% | 0% | 3.58% and 0.83% | 25.47% and 33.88% | 92.71% and 83.56% | 100% |  | 
33 | Cc1c(-c2cc(-c3ccccc3Cl)no2)cnn1C1CCNCC1.Cl | 59.7% and 87.84% | 1.25% and 4.94% |  | 2.44% and 0% | 0.97% and 0% | 87.38% and 100% |  | 97.56% and 100% | 55.83% and 91.36% | 73.79% and 100%

Same assay, conditions: human, 48 h, 10 µM, compound concentration 10 uM

Row | SMILES | Total Cell Count
34 | Cc1c(C(=O)NCCCN(C)C)sc2ncnc(Nc3ccc(F)cc3OC(C)CF)c12 (centres undefined) | 282 and 123
35 | Cc1c(-c2cc(-c3ccccc3Cl)no2)cnn1C1CCNCC1.Cl | 246 and 162
